The values that follow come from ChEMBL document CHEMBL2086229, “Synthesis and biological activities of 4-substituted pyrrolo[2,3-a]carbazole Pim kinase inhibitors” (Eur J Med Chem, 2012).

The structures appear in SMILES notation. Calls of active or inactive are those of the source. No cut-off for these calls is given here.

Test [1] has as its system PC-3. The test can be described thus: Antiproliferative activity against human PC3 cells assessed as growth inhibition at 1 uM after 48 hrs by resazurin reduction test. The format is functional, cell-based. The method in brief:
(§1)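 PA1 and PC3 cells seeded at 5 × 10³ per well, adhered 16 h, then exposed 48 h continuously to a single drug concentration (1 or 10 μM) from 20 mM DMSO stock. Growth read by resazurin reduction (25 μg/mL, 1 h, 37 °C), fluorescence ex 530/em 590 nm, as survival relative to control wells after blank subtraction.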
Background: Alamar Blue is a resazurin reagent that responds to reducing activity.

Test [2] has as its system PA-1. As to the kind of experiment: Antiproliferative activity against human PA1 cells assessed as growth inhibition at 10 uM after 48 hrs by resazurin reduction test. The format is functional, cell-based. The method in brief: as §1
Test [3] addresses Serine/threonine-protein kinase pim-2 (Homo sapiens) (UniProt Q9P1W9). As to the kind of experiment: Inhibition of human Pim2 using RSRHSSYPAGT as substrate assessed as residual activity at 10 uM.
Test [4] addresses T1, Serine/threonine-protein kinase pim-3 (Homo sapiens, UniProt Q86V86). As to the kind of experiment: Inhibition of human Pim3 using RSRHSSYPAGT as substrate assessed as residual activity at 10 uM.
For test [5], the target named is Serine/threonine-protein kinase pim-2 (Homo sapiens) (UniProt Q9P1W9). As to the kind of experiment: Inhibition of human Pim2 using RSRHSSYPAGT as substrate assessed as residual activity at 1 uM.
The test system of test [6] is PC-3. As to the kind of experiment: Antiproliferative activity against human PC3 cells assessed as growth inhibition at 10 uM after 48 hrs by resazurin reduction test. The test is classed as functional, cell-based. The method in brief:
as §1

Test [7] concerns the target T2, Serine/threonine-protein kinase pim-1 (Homo sapiens, UniProt P11309). The test can be described thus: Inhibition of human Pim1 using RSRHSSYPAGT as substrate assessed as residual activity at 10 uM.
Target sequence in this assay (P11309 whole entry, looked up): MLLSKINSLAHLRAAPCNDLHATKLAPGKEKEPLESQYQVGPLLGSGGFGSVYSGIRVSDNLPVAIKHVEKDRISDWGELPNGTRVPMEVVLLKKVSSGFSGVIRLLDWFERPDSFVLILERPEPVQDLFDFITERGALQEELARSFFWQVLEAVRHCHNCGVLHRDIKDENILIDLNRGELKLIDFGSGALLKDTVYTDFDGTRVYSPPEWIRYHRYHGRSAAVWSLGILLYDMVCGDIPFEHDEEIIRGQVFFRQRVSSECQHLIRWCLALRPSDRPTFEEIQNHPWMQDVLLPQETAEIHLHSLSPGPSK
In test [8] the test system is PA-1. As to the kind of experiment: Antiproliferative activity against human PA1 cells assessed as growth inhibition at 1 uM after 48 hrs by resazurin reduction test. The format is functional, cell-based. The method in brief:
as §1

For test [9], the target named is T2, Serine/threonine-protein kinase pim-1. The test can be described thus: Inhibition of human Pim1 using RSRHSSYPAGT as substrate assessed as residual activity at 1 uM.
Target sequence in this assay (P11309 whole entry, looked up): as above
Test [10] addresses T1, Serine/threonine-protein kinase pim-3. As to the kind of experiment: Inhibition of human Pim3 using RSRHSSYPAGT as substrate assessed as residual activity at 1 uM.
For test [11] the target is unchanged. The test can be described thus: Inhibition of human Pim3 using RSRHSSYPAGT as substrate.
In test [12] the test system is PC-3. The test can be described thus: Antiproliferative activity against human PC3 cells after 48 hrs by resazurin reduction test. The format is functional, cell-based. The essentials: (§2)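 Cells kept as monolayers in Glutamax MEM with Earle's salts, 10% fetal calf serum, sodium pyruvate, non-essential amino acids and gentamicin, 37 °C, 5% CO2. Seeded at 5 × 10³ cells/well, adhered 16 h, then given drug from 20 mM DMSO stock for 48 h continuously. Resazurin (25 μg/mL, 1 h, 37 °C) fluorescence read at ex 530/em 590 nm. IC50 taken from concentration–survival curve versus control wells, blank subtracted.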

In the next test the test system is DU-145. As to the kind of experiment: Antiproliferative activity against human DU145 cells after 48 hrs by resazurin reduction test. The test is classed as functional, cell-based. The method in brief:
as §2

The test system of test [13] is PA-1. The test can be described thus: Antiproliferative activity against human PA1 cells after 48 hrs by resazurin reduction test. The test is classed as functional, cell-based. The method in brief:
as §2

Test [14] can be described thus: Antiproliferative activity against human fibroblasts after 48 hrs by resazurin reduction test. As to conditions: Fibroblast. The test is classed as cell-based. The essentials: as §2
The target in test [15] is T2, Serine/threonine-protein kinase pim-1. As to the kind of experiment: Inhibition of human Pim1 using RSRHSSYPAGT as substrate.
Target sequence in this assay (P11309 whole entry): as the sequence (P11309 whole entry, looked up) above

Chain of Serine/threonine-protein kinase pim-2 (Homo sapiens) (Q9P1W9 whole entry, looked up): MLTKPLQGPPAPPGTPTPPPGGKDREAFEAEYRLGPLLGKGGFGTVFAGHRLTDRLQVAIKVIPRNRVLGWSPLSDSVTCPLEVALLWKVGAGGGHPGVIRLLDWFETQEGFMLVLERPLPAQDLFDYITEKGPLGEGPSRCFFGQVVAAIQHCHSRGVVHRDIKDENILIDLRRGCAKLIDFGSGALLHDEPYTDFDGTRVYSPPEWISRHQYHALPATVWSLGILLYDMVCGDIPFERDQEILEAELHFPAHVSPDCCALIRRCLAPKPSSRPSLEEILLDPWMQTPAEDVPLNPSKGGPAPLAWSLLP

`O=C(O)c1cc2c3ccccc3[nH]c2c2[nH]ccc12`: the “growth inhibition (GI)” value in the test with PC-3 [1], with PA-1 [2], in the test on PC-3 [6] and in the test on PA-1 [8] was “inactive” in each case. Further, the Activity in test [3] amounted to 93%; in test [4], 65%; in test [5], 100%; in test [7], 70%; in test [9], 90%; in test [10], 101%.
Turning to `COC(=O)c1cc2c([nH]c3cccc(N)c32)c2[nH]ccc12`, in [11], it took 0.41 µM to reach half-maximal inhibition (IC50). Further, the Activity turned out to be 77% in test [3]; 16% in test [4]; 93% in test [5]; 39% in test [7]; 90% in test [9]; 40% in test [10]. For the same molecule, the “growth inhibition (GI)” value with PC-3 [12], in the test with DU-145 and in the test on PA-1 [13] was “inactive” each time.
With `Nc1cccc2[nH]c3c(cc(C(=O)O)c4cc[nH]c43)c12`, the “growth inhibition (GI)” value in the test with PC-3 [1], in the test on PA-1 [2], with PC-3 [6] and in the test on PA-1 [8] was “inactive” each time. The Activity in [3] was 89%; in [4] it was 55%; in [5] it was 101%; in test [7], 87%; in [9], 103%; in test [10] it was 103%.
On to `COC(=O)c1cc2c3ccccc3[nH]c2c2[nH]ccc12`, for which the IC50 was 0.5 µM in [11]; 8 µM in test [14]; 6 µM in the test with PC-3 [12] (PC-3, 48 h); more than 50 µM in the test on DU-145 (DU-145, 48 h); 3 µM in [15]; 27 µM in the test with PA-1 [13] (PA-1, 48 h). For the same molecule, the Activity was 75% in [3]; 24% in test [4]; 95% in test [5]; 15% in test [7]; 57% in test [9]; 47% in test [10].
As for `O=Cc1c[nH]c2c1ccc1c3ccccc3[nH]c12`, in test [14], the IC50 stood at 21 µM.

The term IC50 denotes the midpoint of a concentration-inhibition curve. Read a high IC50 as lower potency.
